Values after ≈ are worked out from the molar mass of the structure shown.

In test [1] the test system is Bacteroides thetaiotaomicron. In words: Ratio of antibacterial (Bacteroides thetaiotaomicron) activities compared to that of trimethoprim and metronidazole. The class given is functional.
The test system of a further test is Pasteurella multocida. In words: Antibacterial (Pasteurella multocides ATCC 6587) activity compared to trimethoprim. The class given is functional. Summed up: (§1)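 Each MIC is divided by the MIC of trimethoprim run alongside. Serial dilutions were normally 0.1, 0.3, 1, 3, 10, etc., and occasionally 1, 5 and 10. For E. coli the value is the average over six strains.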

The nature of test [2]: Antibacterial (Salmonella typhi CN512) activity compared to trimethoprim. The test is classed as functional, salmonella typhosa.
The test system of a further test is Streptococcus pyogenes. In words: Antibacterial ([…] CN10) activity compared to trimethoprim. The test is classed as functional. In a few lines: as §1
Another test concerns Klebsiella aerogenes. In words: Antibacterial (Enterobacter aerogenes 2201/86) activity compared to trimethoprim. The test is classed as functional. In a few lines: as §1
The subject of test [3] is Mycolicibacterium smegmatis. In words: Antibacterial (Mycobacterium smegmatis S3254) activity compared to trimethoprim. The class given is functional. In a few lines: as §1
Another test deals with Phocaeicola vulgatus. In words: Ratio of antibacterial (Bacteroides vulgatus) activities compared to that of trimethoprim and metronidazole. The class given is functional.
A further test deals with Proteus vulgaris. In words: Antibacterial (Proteus vulgaris CN329) activity compared to trimethoprim. The class given is functional. In a few lines: as §1
The next test relates to Clostridium perfringens. In words: Ratio of antibacterial (Clostridium perfringens) activities compared to that of trimethoprim and metronidazole. The test is classed as functional.
The next test deals with Klebsiella pneumoniae. In words: Antibacterial (Klebsiella pneumoniae CN3632) activity compared to trimethoprim. The class given is functional. In a few lines:
as §1

Another test relates to Fusobacterium nucleatum. The test can be described thus: Ratio of antibacterial (Fusobacterium nucleatum) activities compared to that of trimethoprim and metronidazole. The class given is functional.
The test system of the next test is Staphylococcus aureus. The test can be described thus: Antibacterial (Staphylococcus aureus CN491) activity compared to trimethoprim. The class given is functional. Summed up: as §1
For a further test, the system named is Serratia marcescens. The test can be described thus: Antibacterial (Serratia marcescens CN2398) activity compared to trimethoprim. The class given is functional. Summed up:
as §1

Another test concerns Clostridioides difficile. The test can be described thus: Ratio of antibacterial (Clostridium difficile) activities compared to that of trimethoprim and metronidazole. The test is classed as functional.
A further test deals with T1, Dihydrofolate reductase (Rattus norvegicus, UniProt Q920D2).
T1 sequence (Q920D2 whole entry): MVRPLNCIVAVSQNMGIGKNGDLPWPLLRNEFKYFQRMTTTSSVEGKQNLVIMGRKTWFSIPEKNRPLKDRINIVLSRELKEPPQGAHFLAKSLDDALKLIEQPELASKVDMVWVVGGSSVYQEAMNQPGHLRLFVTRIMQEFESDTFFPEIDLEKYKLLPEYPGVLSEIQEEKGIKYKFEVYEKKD
In words: In vitro inhibition of rat liver dihydrofolate reductase. The conditions noted are these: read-out: I50.

A further test has as its system Shigella flexneri. In words: Antibacterial (Shigella flexneri CN6007) activity compared to trimethoprim. The test is classed as functional. In a few lines: as §1
In a further test the test system is Escherichia coli. In words: Antibacterial (Escherichia coli) activity compared to trimethoprim. The test is classed as functional. In a few lines:
as §1

Regarding `C=CCOc1cc(Cc2cnc(N)nc2N)cc(OC)c1OC`, the minimal inhibitory concentration (MIC) (as a rule, the lowest concentration found to suppress growth) came out at 12.5 µg/mL in [1]; 10 µg/mL (≈ 31.6 µM) in the test with Pasteurella multocida; 10 µg/mL (≈ 31.6 µM) in test [2]; 0.3 µg/mL (≈ 0.948 µM) with Streptococcus pyogenes; 10 µg/mL (≈ 31.6 µM) against Klebsiella aerogenes; 3 µg/mL (≈ 9.48 µM) in [3]. Further, the MIC in the test on Phocaeicola vulgatus is 6.2 µg/mL; in the test on Proteus vulgaris, 10 µg/mL (≈ 31.6 µM); in the test with Clostridium perfringens, over 25 µg/mL; against Klebsiella pneumoniae, 10 µg/mL (≈ 31.6 µM); in the test on Fusobacterium nucleatum it was 0.8 µg/mL; in the test with Staphylococcus aureus it was 0.3 µg/mL (≈ 0.948 µM). For the same compound, the MIC against Serratia marcescens was 3 µg/mL (≈ 9.48 µM); in the test with Clostridioides difficile, over 25 µg/mL; against Shigella flexneri it was 10 µg/mL (≈ 31.6 µM). Also, the IC50 on Dihydrofolate reductase was determined as 150 µM.
With `C=CCc1cc(Cc2cnc(N)nc2N)cc(CC=C)c1O`, the MIC stood at 0.4 µg/mL in test [1]; 100 µg/mL (≈ 337 µM) against Pasteurella multocida; 10 µg/mL (≈ 33.7 µM) in test [2]; 21 µg/mL (≈ 70.9 µM) against Escherichia coli; 1 µg/mL (≈ 3.37 µM) with Streptococcus pyogenes; 20 µg/mL (≈ 67.5 µM) with Klebsiella aerogenes. Also, the minimum inhibitory concentration (MIC) in [3] was 5 µg/mL (≈ 16.9 µM); with Phocaeicola vulgatus, 0.8 µg/mL; against Proteus vulgaris it was 50 µg/mL (≈ 169 µM); in the test with Clostridium perfringens, over 25 µg/mL; against Klebsiella pneumoniae it was 20 µg/mL (≈ 67.5 µM); with Fusobacterium nucleatum it was 0.8 µg/mL. Also, the MIC in the test on Staphylococcus aureus is 1 µg/mL (≈ 3.37 µM); against Serratia marcescens it was over 10 µg/mL; with Clostridioides difficile, over 25 µg/mL; against Shigella flexneri it was 50 µg/mL (≈ 169 µM). Also, the IC50 on Dihydrofolate reductase was 9.6 µM.
On to `COc1cc(Cc2cnc(N)nc2N)cc(CC(C)O)c1O` (centres undefined), for which the MIC worked out at 3 µg/mL (≈ 9.86 µM) against Pasteurella multocida; 10 µg/mL (≈ 32.9 µM) in [2]; 4 µg/mL (≈ 13.1 µM) against Escherichia coli; 3 µg/mL (≈ 9.86 µM) in the test with Streptococcus pyogenes; 3 µg/mL (≈ 9.86 µM) in the test with Klebsiella aerogenes; 3 µg/mL (≈ 9.86 µM) in test [3]. Besides, the MIC is 30 µg/mL (≈ 98.6 µM) against Proteus vulgaris; 10 µg/mL (≈ 32.9 µM) in the test on Klebsiella pneumoniae; 3 µg/mL (≈ 9.86 µM) with Staphylococcus aureus; over 10 µg/mL in the test on Serratia marcescens; 3 µg/mL (≈ 9.86 µM) in the test on Shigella flexneri. Further, at Dihydrofolate reductase, the IC50 came out at 36 µM.
As to `CCCOc1cc(Cc2cnc(N)nc2N)cc(OC)c1OC`, the MIC against Pasteurella multocida worked out at 3 µg/mL (≈ 9.42 µM); in test [2], 10 µg/mL (≈ 31.4 µM); against Escherichia coli, 6 µg/mL (≈ 18.8 µM); against Streptococcus pyogenes it was 0.3 µg/mL (≈ 0.942 µM); in the test with Klebsiella aerogenes it was 3 µg/mL (≈ 9.42 µM); in test [3], 3 µg/mL (≈ 9.42 µM). Moreover, the MIC with Proteus vulgaris was determined as 3 µg/mL (≈ 9.42 µM); with Klebsiella pneumoniae it was 10 µg/mL (≈ 31.4 µM); in the test on Staphylococcus aureus it was 0.3 µg/mL (≈ 0.942 µM); with Serratia marcescens it was 3 µg/mL (≈ 9.42 µM); in the test on Shigella flexneri, 10 µg/mL (≈ 31.4 µM). The IC50 at Dihydrofolate reductase stood at 94.5 µM.
For `C=CCc1cc(Cc2cnc(N)nc2N)ccc1O`, the MIC against Pasteurella multocida came to 10 µg/mL (≈ 39 µM); in test [2], 100 µg/mL (≈ 390 µM); in the test on Escherichia coli it was 16 µg/mL (≈ 62.4 µM); against Streptococcus pyogenes, 2 µg/mL (≈ 7.8 µM); in the test on Klebsiella aerogenes, 10 µg/mL (≈ 39 µM); in test [3], 5 µg/mL (≈ 19.5 µM). The MIC in the test with Proteus vulgaris was 50 µg/mL (≈ 195 µM); with Clostridium perfringens, over 25 µg/mL; in the test with Klebsiella pneumoniae it was 20 µg/mL (≈ 78 µM); in the test on Fusobacterium nucleatum it was 0.8 µg/mL; against Staphylococcus aureus, 10 µg/mL (≈ 39 µM); against Serratia marcescens it was 20 µg/mL (≈ 78 µM). The MIC with Clostridioides difficile worked out at 25 µg/mL; with Shigella flexneri it was 10 µg/mL (≈ 39 µM). The IC50 on Dihydrofolate reductase turned out to be 94.5 µM.
With `C=CCOc1ccc(Cc2cnc(N)nc2N)cc1OC`, the MIC was found to be 10 µg/mL (≈ 34.9 µM) in the test with Pasteurella multocida; 10 µg/mL (≈ 34.9 µM) in test [2]; 7.6 µg/mL (≈ 26.5 µM) against Escherichia coli; 3 µg/mL (≈ 10.5 µM) in the test on Streptococcus pyogenes; 10 µg/mL (≈ 34.9 µM) with Klebsiella aerogenes; 3 µg/mL (≈ 10.5 µM) in test [3]. Besides, the MIC with Proteus vulgaris is 3 µg/mL (≈ 10.5 µM); with Clostridium perfringens, over 25 µg/mL; against Klebsiella pneumoniae, 10 µg/mL (≈ 34.9 µM); in the test with Fusobacterium nucleatum, 0.8 µg/mL; in the test with Staphylococcus aureus, 10 µg/mL (≈ 34.9 µM); in the test on Serratia marcescens it was 10 µg/mL (≈ 34.9 µM). The minimal inhibitory concentration (MIC) is over 25 µg/mL with Clostridioides difficile and 10 µg/mL (≈ 34.9 µM) with Shigella flexneri. In addition, the IC50 on Dihydrofolate reductase turned out to be 49 µM.
Take `C=CCc1cc(Cc2cnc(N)nc2N)cc(CCC)c1O`: the MIC in test [1] was 0.8 µg/mL; in the test on Pasteurella multocida, 30 µg/mL (≈ 101 µM); in test [2] it was 100 µg/mL (≈ 335 µM); against Escherichia coli, 5 µg/mL (≈ 16.8 µM); in the test on Streptococcus pyogenes, 1 µg/mL (≈ 3.35 µM); against Klebsiella aerogenes it was 30 µg/mL (≈ 101 µM). For the same compound, the MIC in test [3] was 10 µg/mL (≈ 33.5 µM); in the test on Phocaeicola vulgatus, 0.8 µg/mL; with Proteus vulgaris it was 30 µg/mL (≈ 101 µM); in the test on Clostridium perfringens, over 25 µg/mL; in the test on Klebsiella pneumoniae, 30 µg/mL (≈ 101 µM); in the test with Fusobacterium nucleatum, 0.4 µg/mL. For the same compound, the MIC in the test with Staphylococcus aureus was 3 µg/mL (≈ 10.1 µM); in the test on Serratia marcescens it was 3 µg/mL (≈ 10.1 µM); in the test on Clostridioides difficile it was over 25 µg/mL; in the test with Shigella flexneri it was 30 µg/mL (≈ 101 µM). Moreover, the IC50 on Dihydrofolate reductase is 2 µM.

For the origin of these results see ChEMBL document CHEMBL1124568, “2,4-Diamino-5-benzylpyrimidines as antibacterial agents. 13. Some alkenyl derivatives with high in vitro activity against anaerobic organisms” (J Med Chem, 1989).
